One data set has as its system Bacillus subtilis. Briefly: Antimicrobial activity against Bacillus subtilis at 120 ug/disk. The class given is functional. An outline of the steps: (§1)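 Disk diffusion assay with 120 µg loaded per disk. The read-out was the excess radius of the zone around the disk, in mm.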
Data set [1] can be described thus: Cytotoxicity against BSC1 cells assessed as radius zone size at 120 ug/disk. The data set is classed as cell-based. Particulars: chlorocebus aethiops, bsc-1. A digest of the protocol:
as §1

The subject of another data set is Candida albicans. In words: Antimicrobial activity against Candida albicans at 120 ug/disk. The class given is functional, organism-based.
The test system of another data set is Escherichia coli. Briefly: Antimicrobial activity against Escherichia coli at 120 ug/disk. The class given is functional, organism-based.
Data set [2] relates to Mycobacterium tuberculosis. Briefly: Antimicrobial activity against Mycobacterium tuberculosis at 6.25 ug/mL. The class given is functional.
A further data set relates to HL-60. Briefly: Antiproliferative activity against human HL60 cells after 2 days. The data set is classed as functional, cell-based. Particulars: HL-60, 48 h.
The test system of another data set is P388. Briefly: Cytotoxicity against mouse P388 cells. The class given is functional, cell-based.
In data set [3] the test system is Trichophyton mentagrophytes. Briefly: Antimicrobial activity against Trichophyton mentagrophytes at 120 ug/disk. The data set is classed as functional. A digest of the protocol:
as §1

Molecules are shown by their SMILES. Calls of active or inactive are those of the source. The calls are words filed in the database; no cut-off is given here.

As for `CCCCC[C@@H](C/C=C/CCC(=O)NC/C(=C/Cl)[C@H]1C(=O)C(C)(C)C(=O)[C@@H](C)[C@@]1(C)O)OC` [MALYNGAMIDE S], the result (with Bacillus subtilis; in the data set with Candida albicans; with Escherichia coli; in data set [3]) was inactive. Further, the Activity in data set [1] was above 4.5 mm. The inhibition (commonly the change of the read-out against control, counted positive when it falls) at 6.25 µg/mL in data set [2] came to 0%. The IC50 (usually the concentration at which inhibition is half-maximal) with HL-60 was 6 µM; in the data set on P388, 29 µM.

In the case of `CCCCC[C@@H](C/C=C/CCC(=O)O)OC`, the values for the zone of inhibition at 120 µg/disc (in the data set on Bacillus subtilis (read-out: IZ); in data set [3] (read-out: IZ)) were 2 mm and 3 mm, respectively. In addition, in data set [1], the Activity is listed as above 4.5 mm. The compound also showed an IC50 in the data set on P388 above 100 µM.
